Experimental findings from ChEMBL document CHEMBL4368873, “Novel O-methyl goniofufurone and 7-epi-goniofufurone derivatives: synthesis, in vitro cytotoxicity and SAR analysis” (Medchemcomm, 2018) are described below.

Active and inactive are the calls of the source. No cut-off for these calls is given here.

By IC50 is commonly meant the midpoint of a concentration-inhibition curve.

The test system of test [1] is K562. Kind of test: Cytotoxicity against human K562 cells assessed as inhibition of cell growth after 72 hrs by MTT assay. Format: functional, cell-based. The following applies: K562, 72 h.
A further test concerns HL-60. Kind of test: Cytotoxicity against human HL60 cells assessed as inhibition of cell growth after 72 hrs by MTT assay. Format: functional, cell-based. The following applies: HL-60, 72 h. The gist of the method:
(§1)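 Exponentially growing cells were exposed 72 h to compounds diluted from a 10 mM DMSO stock into serum-free medium. Growth was read by colorimetric MTT. Leukaemia/lymphoma lines (K562, HL-60, Jurkat, Raji) were grown in RPMI 1640; MCF-7, MDA-MB 231, HeLa, A549 and normal MRC-5 fibroblasts in DMEM; 37 °C, 5% CO2.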
For orientation: Tetrazolium assays rely on reduction of a dye to a coloured formazan, in cell work by metabolically active cells.

For a further test, the system named is Jurkat. Kind of test: Cytotoxicity against human Jurkat cells assessed as inhibition of cell growth after 72 hrs by MTT assay. Format: functional, cell-based. A digest of the protocol: as §1
In the next test the test system is Raji. The test can be described thus: Cytotoxicity against human Raji cells assessed as inhibition of cell growth after 72 hrs by MTT assay. Format: functional, cell-based.
For the next test, the system named is MCF7. Kind of test: Cytotoxicity against human MCF7 cells assessed as inhibition of cell growth after 72 hrs by MTT assay. Format: functional, cell-based. The following applies: MCF7, 72 h. A digest of the protocol:
as §1

For the next test, the system named is MDA-MB-231. Kind of test: Cytotoxicity against human MDA-MB-231 cells assessed as inhibition of cell growth after 72 hrs by MTT assay. Format: functional, cell-based. The following applies: MDA-MB-231, 72 h.
A further test relates to HeLa. Kind of test: Cytotoxicity against human HeLa cells assessed as inhibition of cell growth after 72 hrs by MTT assay. Format: functional, cell-based.
In test [2] the test system is A549. The test can be described thus: Cytotoxicity against human A549 cells assessed as inhibition of cell growth after 72 hrs by MTT assay. Format: functional, cell-based. The following applies: A549, 72 h.
A further test deals with MRC5. Kind of test: Cytotoxicity against human MRC5 cells assessed as inhibition of cell growth after 72 hrs by MTT assay. The following applies: MRC5, 72 h. Format: cell-based.
Test [3] relates to A549. Kind of test: Potency index, ratio of doxorubicin IC50 to test compound IC50 for human A549 cells. Format: functional.
Test [4] has as its system K562. The test can be described thus: Cell cycle arrest in human K562 cells assessed as accumulation at sub-G1 phase at IC50 after 72 hrs by propidium iodide staining based flow cytometry (reference value: 1.84%). Format: functional.
The subject of test [5] is K562. The test can be described thus: Cell cycle arrest in human K562 cells assessed as accumulation at G0/G1 phase at IC50 after 72 hrs by propidium iodide staining based flow cytometry (reference value: 47.51%). Format: functional.
In test [6] the test system is K562. Kind of test: Cell cycle arrest in human K562 cells assessed as accumulation at S phase at IC50 after 72 hrs by propidium iodide staining based flow cytometry (reference value: 26.52%). Format: functional. For orientation: In flow cytometry, cells or beads pass a laser one at a time.
Test [7] relates to K562. Kind of test: Cell cycle arrest in human K562 cells assessed as accumulation at G2/M phase at IC50 after 72 hrs by propidium iodide staining based flow cytometry (reference value: 24.13%). Format: functional.
The test system of test [8] is K562. Kind of test: Induction of apoptosis in human K562 cells assessed as apoptotic cells at IC50 after 72 hrs by Annexin V-FITC/propidium iodide staining based flow cytometry relative to control. Format: functional. The gist of the method: (§2)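 K562 cells seeded at 5 × 10⁵ per well, treated 72 h at each compound's IC₅₀ level. Viability was checked by trypan blue exclusion. Viable cells were double-stained with Annexin V-FITC and propidium iodide and analysed by flow cytometry. Results are given as specific apoptosis or specific necrosis (%) relative to untreated cells.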

Test [9] deals with K562. Kind of test: Induction of apoptosis in human K562 cells assessed as necrotic cells at IC50 after 72 hrs by Annexin V-FITC/propidium iodide staining based flow cytometry relative to control. Format: functional. A digest of the protocol:
as §2

The subject of test [10] is K562. Kind of test: Up regulation of Bcl-2 expression in human K562 cells at IC50 measured after 72 hrs by Western blot analysis. Format: functional, cell-based. In general terms: Immunoblotting shows a protein as a band on a membrane.
For test [11], the system named is K562. The test can be described thus: Up regulation of Bax expression in human K562 cells at IC50 measured after 72 hrs by Western blot analysis. Format: functional, cell-based.
Test [12] relates to K562. The test can be described thus: Up regulation of Caspase-3 precursor expression in human K562 cells at IC50 measured after 72 hrs by Western blot analysis. Format: functional, cell-based.
Test [13] deals with K562. Kind of test: Up regulation of cleaved PARP expression in human K562 cells at IC50 measured after 72 hrs by Western blot analysis. Format: functional, cell-based.
Test [14] deals with K562. Kind of test: Cell cycle arrest in human K562 cells assessed as increase in accumulation at sub-G1 phase at IC50 after 72 hrs by propidium iodide staining based flow cytometry relative to control. Format: functional.
The subject of test [15] is K562. The test can be described thus: Up regulation of active Caspase-3 expression in human K562 cells at IC50 measured after 72 hrs by Western blot analysis. Format: functional, cell-based.
Test [16] relates to K562. The test can be described thus: Down regulation of Bcl-2 expression in human K562 cells at IC50 measured after 72 hrs by Western blot analysis. Format: functional, cell-based.
Test [17] deals with K562. Kind of test: Down regulation of Bax expression in human K562 cells at IC50 measured after 72 hrs by Western blot analysis. Format: functional, cell-based.

As to `CO[C@@H]1[C@H]2OC(=O)C[C@H]2O[C@@H]1C(=O)c1ccccc1`, the IC50 in the test on K562 [1] amounted to 22.5 µM; in the test on HL-60, 11.2 µM; in the test with Jurkat it was 8.97 µM; with Raji, 25.6 µM; in the test with MCF7, 3.44 µM; with MDA-MB-231 it was 41 µM. Moreover, the 50% inhibitory concentration (IC50) with HeLa is 6.39 µM; in the test on A549 [2], 2.58 µM; with MRC5, greater than 100 µM. In addition, the “Ratio IC50” value in the test with A549 [3] turned out to be 2. Further, the Activity is on record as 1.33% in the test on K562 [4]; 45.46% in the test with K562 [5]; 23.68% with K562 [6]; 29.53% in the test on K562 [7]; 2.1% in the test on K562 [8]; -0.59% with K562 [9]. Also, the outcome in the test with K562 [10], in the test on K562 [11], in the test with K562 [12] and in the test on K562 [13] was Active.
On to `CO[C@@H]1[C@H]2OC(=O)C[C@H]2O[C@@H]1C(O)(c1ccccc1)c1ccccc1`, for which the IC50 with K562 [1] worked out at 28.7 µM; in the test on HL-60, 2.36 µM; in the test on Jurkat, 9.79 µM; with Raji it was 18.9 µM; in the test on MCF7, 11.4 µM; in the test with MDA-MB-231, 51 µM. Further, the IC50 with HeLa is 12.6 µM; in the test on A549 [2], 15.1 µM; in the test on MRC5 it was greater than 100 µM. Besides, the Activity came to 10.13% in the test with K562 [4]; 43.35% in the test with K562 [5]; 17.77% in the test with K562 [6]; 28.75% in the test with K562 [7]; 33.41% in the test with K562 [8]; 8.73% with K562 [9]. The “fold change (FC)” value in the test on K562 [14] turned out to be 5.5. Further, the result in the test with K562 [10], with K562 [11], in the test on K562 [12], with K562 [15] and in the test on K562 [13] was Active.
Take `CO[C@@H]1[C@H]2OC(=O)C[C@H]2O[C@@H]1[C@@H](OC)c1ccccc1`: the IC50 in the test on K562 [1] was 9.24 µM; in the test on HL-60 it was 4.36 µM; in the test with Jurkat, 1.69 µM; with Raji, 10.5 µM; with MCF7, greater than 100 µM; in the test with MDA-MB-231 it was 2.65 µM. Moreover, the half-inhibitory concentration (IC50) turned out to be 89.3 µM with HeLa, 25.1 µM with A549 [2] and 87.6 µM with MRC5. Moreover, the Activity is given as 2.4% in the test with K562 [4]; 48.59% with K562 [5]; 22.66% in the test on K562 [6]; 26.35% in the test with K562 [7]; 1.7% with K562 [8]; -0.44% with K562 [9]. The result with K562 [10], in the test with K562 [11], in the test with K562 [12] and with K562 [13] was Active.
On to `CO[C@@H]1[C@H]2OC(=O)C[C@H]2O[C@@H]1[C@@H](O)c1ccccc1`, for which the IC50 in the test on K562 [1] came out at 8.45 µM; with HL-60, 18.9 µM; with Jurkat it was 15.5 µM; with Raji, 12.2 µM; with MCF7, 12.7 µM; in the test with MDA-MB-231 it was 35.2 µM. Moreover, the IC50 in the test with HeLa was 11 µM; with A549 [2] it was 38.2 µM; in the test on MRC5, greater than 100 µM. For the same compound, the Activity with K562 [4] was found to be 28.67%; in the test with K562 [5], 35.04%; with K562 [6], 15.08%; in the test on K562 [7] it was 21.21%; with K562 [8], 55.48%; in the test with K562 [9] it was 2.57%. Moreover, the “fold change (FC)” value with K562 [14] was found to be 15.5. The outcome in the test on K562 [16], in the test on K562 [17] and with K562 [13] was Active.
Take `CO[C@@H](c1ccccc1)[C@H]1O[C@@H]2CC(=O)O[C@@H]2[C@H]1O`: the IC50 in the test with K562 [1] is 11.5 µM; with HL-60 it was 1.63 µM; with Jurkat, 12.6 µM; in the test with Raji, 21.1 µM; in the test with MCF7, greater than 100 µM; in the test on MDA-MB-231, 0.13 µM. The values for the IC50 in the test on HeLa, with A549 [2] and in the test with MRC5 were 8.46 µM, 5.31 µM and greater than 100 µM, respectively. Besides, the Activity in the test with K562 [4] worked out at 6.03%; in the test on K562 [5], 53.39%; in the test with K562 [6] it was 19.68%; in the test on K562 [7], 20.9%; in the test with K562 [8], 11.17%; with K562 [9] it was 0.55%. The “fold change (FC)” value with K562 [14] was found to be 3. Moreover, the outcome with K562 [16], in the test with K562 [17] and in the test on K562 [13] was Active.
Turning to `CO[C@@H]1[C@H]2OC(=O)C[C@H]2O[C@@H]1[C@H](O)c1ccccc1`, the half-maximal inhibitory concentration (IC50) with K562 [1] was 5.36 µM; with HL-60, 25 µM; in the test with Jurkat it was 24.9 µM; in the test on Raji, 8.69 µM; in the test with MCF7, 4.04 µM; in the test with MDA-MB-231 it was 28.6 µM. The half-maximal inhibitory concentration (IC50) in the test with HeLa was 8.63 µM; in the test with A549 [2], 23.6 µM; in the test on MRC5, greater than 100 µM. Besides, the Activity is recorded as 1.82% in the test on K562 [4]; 47.34% in the test on K562 [5]; 26.52% with K562 [6]; 24.32% with K562 [7]; 2.69% with K562 [8]; -0.54% in the test on K562 [9]. In addition, the outcome in the test with K562 [16], in the test on K562 [11] and in the test with K562 [13] was Active.
In the case of `O=C1C[C@H]2O[C@H]([C@H](O)c3ccccc3)[C@H](O)[C@H]2O1`, the IC50 with HL-60 was greater than 100 µM; in the test on MDA-MB-231 it was 75.3 µM; with MRC5, greater than 100 µM. The Activity in the test with K562 [4] is recorded as 2.16%; with K562 [5] it was 52.47%; in the test on K562 [6] it was 21.03%; with K562 [7], 24.34%; in the test on K562 [8], -0.36%; in the test with K562 [9], -0.31%. The result in the test on K562 [10], with K562 [11] and with K562 [13] was Active.
Turning to `CO[C@@H]1[C@H]2OC(=O)C[C@H]2O[C@@H]1[C@H](OC)c1ccccc1`, the half-inhibitory concentration (IC50) with K562 [1] was 14.7 µM; with HL-60, 2.21 µM; in the test on Jurkat, 2.36 µM; in the test with Raji, 12.4 µM; in the test on MCF7, greater than 100 µM; with MDA-MB-231, 1.36 µM. Moreover, the IC50 with HeLa was 56.4 µM; with A549 [2], 26.3 µM; in the test with MRC5, greater than 100 µM. Besides, the Activity worked out at 6.36% in the test on K562 [4]; 44.86% in the test on K562 [5]; 20.48% in the test on K562 [6]; 28.3% with K562 [7]; 4.32% with K562 [8]; 0.11% in the test on K562 [9]. The “fold change (FC)” value in the test on K562 [14] came out at 3.5. Further, the result in the test on K562 [10], in the test on K562 [11], in the test with K562 [12], with K562 [15] and with K562 [13] was Active.
